In one experiment the test system is MV4-11. Nature of the experiment: Anti-leukemic activity against human MV4-11 cells assessed as cell dead after 24 to 48 hrs by annexin V-FITC/7-AAD staining-based flow cytometric analysis. It is filed as functional. The conditions noted are these: for CC50: read-out: LD50 (the source's name). Put shortly:
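MV4-11 cells grown in IMDM with 10% FBS, penicillin and streptomycin, seeded at 5 × 10^5/ml and treated. At 24 and 48 h they were stained with annexin V-FITC plus 1 μg/ml 7-AAD. Percent dead cells (annexin V+) was read by flow cytometry and expressed relative to the DMSO vehicle control.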
For orientation: In flow cytometry, cells or beads pass a laser one at a time.

Another experiment has as its system Kasumi-4. As to the kind of experiment: (§1) Cytotoxicity against human Kasumi-4 cells assessed as apoptotic/dead cells after 24 to 48 hrs by annexin V-FITC/7-AAD staining-based flow cytometric analysis. The format is functional.
Experiment [1] is described as follows: as §1. It is filed as functional. Conditions: read-out: LD50 (the source's name).
Experiment [2] in a line: Cytotoxicity against human primary blast crisis phase of chronic myeloid leukemia cells assessed as apoptotic/dead cells at 25 nM measured at 96 hrs by CD45-APC-H7/ annexin V-FITC/7-AAD staining-based flow cytometric analysis relative to control. The format is functional, Leukemia cell. Put shortly:
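Thawed cryopreserved primary blast-crisis CML cells were treated and read at 24, 48 and 96 h time-points. Staining used CD45-APC-H7, annexin V-FITC and 7-AAD. Apoptotic/dead cells were scored by flow cytometry as percent annexin V+ blasts, normalized to the DMSO control.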

A further experiment deals with Tubulin (Homo sapiens) (UniProt P68371+Q9H4B7+P0DPH7+P68366+Q13509+Q71U36+P04350+Q3ZCM7+P07437+P68363+Q9BQE3+Q6PEY2+Q13885+Q9BVA1+Q9BUF5). As to the kind of experiment: Inhibition of tubulin polymerization in human MV4-11 cells at 50 nM after 2 hrs by immunoblot analysis relative to control. It is filed as cell-based. Put shortly: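 MV4-11 AML cells were exposed for 2 h to 25, 50 or 100 nM compound. Free tubulin (supernatant) and polymerized tubulin (pellet) were separated and detected by anti-tubulin immunoblot.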

Experiment [3] in a line: (§2) Cytotoxicity against human HL60 cells assessed as apoptotic/dead cells after 24 to 48 hrs by annexin V-FITC/7-AAD staining-based flow cytometric analysis. The format is functional. The conditions noted are these: HL-60, read-out: LD50 (the source's name).
The test system of another experiment is HL-60. Described as §2. It is filed as functional.
A further experiment deals with Kasumi 1. As to the kind of experiment: Cytotoxicity against human Kasumi-1 cells assessed as apoptotic/dead cells after 24 to 48 hrs by annexin V-FITC/7-AAD staining-based flow cytometric analysis. The format is functional.
Experiment [4] is described as follows: (§3) Cytotoxicity against human TF1 cells assessed as apoptotic/dead cells after 24 to 48 hrs by annexin V-FITC/7-AAD staining-based flow cytometric analysis. The format is functional. The conditions noted are these: TF-1, read-out: LD50 (the source's name).
The subject of the next experiment is TF-1. The experiment is described as §3. The format is functional.
A further experiment relates to Leukemia cell. As to the kind of experiment: Cytotoxicity against human primary blast crisis phase of chronic myeloid leukemia cells assessed as apoptotic/dead cells at 25 to 200 nM by CD45-APC-H7/ annexin V-FITC/7-AAD staining-based flow cytometric analysis. The conditions noted are these: TDE = time-dependent effect. It is filed as functional. Put shortly:
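Cryopreserved primary blast-crisis CML samples, obtained with informed consent and IRB approval, were thawed, cultured and treated with the indicated doses. At 48 h they were stained with CD45-APC-H7, then annexin V-FITC and 7-AAD. Percent annexin V+ blasts by flow cytometry, normalized to the DMSO control.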

Experiment [5] can be described thus: (§4) Cytotoxicity against human KCL22 cells assessed as apoptotic/dead cells after 24 to 48 hrs by annexin V-FITC/7-AAD staining-based flow cytometric analysis. It is filed as functional. The conditions noted are these: KCL-22, read-out: LD50 (the source's name).
The subject of the next experiment is KCL-22. Described as §4. The format is functional.
The next experiment relates to THP-1. As to the kind of experiment: Cytotoxicity against human THP1 cells assessed as apoptotic/dead cells after 24 to 48 hrs by annexin V-FITC/7-AAD staining-based flow cytometric analysis. The format is functional.
Experiment [6] can be described thus: (§5) Cytotoxicity against human MLL-ENL cells assessed as apoptotic/dead cells after 24 to 48 hrs by annexin V-FITC/7-AAD staining-based flow cytometric analysis. The conditions noted are these: read-out: LD50 (the source's name). It is filed as functional.
The species named for another experiment is Homo sapiens. Described as §5. It is filed as functional.
A further experiment has as its system MOLM-13. As to the kind of experiment: Cytotoxicity against human MOLM13 cells assessed as apoptotic/dead cells after 24 to 48 hrs by annexin V-FITC/7-AAD staining-based flow cytometric analysis. It is filed as functional.
The subject of a further experiment is KG-1. Nature of the experiment: (§6) Cytotoxicity against human KG1 cells assessed as apoptotic/dead cells after 24 to 48 hrs by annexin V-FITC/7-AAD staining-based flow cytometric analysis. It is filed as functional.
Experiment [7] can be described thus: as §6. Conditions: KG-1, read-out: LD50 (the source's name). It is filed as functional.
The next experiment concerns K562. Nature of the experiment: Cytotoxicity against human K562 cells assessed as apoptotic/dead cells after 24 to 48 hrs by annexin V-FITC/7-AAD staining-based flow cytometric analysis. The format is functional.
Another experiment relates to TUR. As to the kind of experiment: Cytotoxicity against human TUR cells assessed as apoptotic/dead cells after 24 to 48 hrs by annexin V-FITC/7-AAD staining-based flow cytometric analysis. It is filed as functional.
[8] abbreviates: read-out: LD50 (the source's name).

Turning to `COc1ccc(/C(C#N)=C/c2cc3ccccc3s2)cc1OC`, in the experiment with MV4-11, the CC50 amounted to 6060 nM.
Turning to `COc1cc(/C(C#N)=C/c2csc3ccccc23)cc(OC)c1OC`, in the experiment with MV4-11, the Activity result is “Dose-dependent effect” and the CC50 came to 180 nM.
For the compound `COc1cc(OC)cc(/C(C#N)=C/c2cc3ccccc3o2)c1`, in the experiment on MV4-11, the CC50 is 1170 nM.
Consider `COc1ccc(/C(C#N)=C/c2nc3ccccc3s2)cc1OC`, for which, in the experiment with MV4-11, the CC50 was 1220 nM.
As for `COc1cc(/C(C#N)=C/c2cc3ccccc3s2)cc(OC)c1OC`, the Activity result with Kasumi-4 is “Dose-dependent effect”; in [2], more than 50%; with HL-60, “Dose-dependent effect”; in the experiment on Kasumi 1, “Dose-dependent effect”; in the experiment with TF-1, “Dose-dependent effect”; in the experiment with Leukemia cell it was “tde”. Also, the Activity entry in the experiment on KCL-22, in the experiment with THP-1, in the experiment filed under Homo sapiens, in the experiment with MOLM-13, in the experiment on KG-1 and with K562 was “Dose-dependent effect” each time. Also, the Activity result in the experiment on TUR was “Dose-dependent effect”. Further, the CC50 in experiment [1] was 156 nM; in experiment [3] it was 120 nM; with Kasumi 1 (setting [8]), 151 nM; in experiment [4], 79.5 nM; in experiment [5], 114 nM; in the experiment with THP-1 (setting [8]), 227 nM. The CC50 is 271 nM in experiment [6]; 83 nM in the experiment on MOLM-13 (setting [8]); 113 nM in experiment [7]; 18 nM in the experiment with MV4-11; 99.5 nM with K562 (setting [8]); 93 nM in the experiment with TUR (setting [8]). Further, on Tubulin (Homo sapiens), the inhibition was more than 50%.

As a reminder, the inhibition is the relative decrease from the control value, in per cent. Read a low inhibition as a weak effect.

(Values after ChEMBL document CHEMBL3407388, “Synthesis, anticancer activity and molecular docking studies on a series of heterocyclic trans-cyanocombretastatin analogues as antitubulin agents” (2015).)
